Source: PubChem (several laboratories)
Only some compounds are listed: those with a hit (about 1.7% of all), similar ones and a draw of the others.
HNF4A DNA FP – change in binding of human HNF4 alpha to DNA. P41235. HNF4a-FITC DNA binding, fluorescence polarization, 1 h. activity change, % at 10 µM. 360,000 compounds, 0.3% hits. AID 1224865; in the data active means activity change above about 30%, passing the limit was not always enough
Target sequence (P41235 whole entry, looked up): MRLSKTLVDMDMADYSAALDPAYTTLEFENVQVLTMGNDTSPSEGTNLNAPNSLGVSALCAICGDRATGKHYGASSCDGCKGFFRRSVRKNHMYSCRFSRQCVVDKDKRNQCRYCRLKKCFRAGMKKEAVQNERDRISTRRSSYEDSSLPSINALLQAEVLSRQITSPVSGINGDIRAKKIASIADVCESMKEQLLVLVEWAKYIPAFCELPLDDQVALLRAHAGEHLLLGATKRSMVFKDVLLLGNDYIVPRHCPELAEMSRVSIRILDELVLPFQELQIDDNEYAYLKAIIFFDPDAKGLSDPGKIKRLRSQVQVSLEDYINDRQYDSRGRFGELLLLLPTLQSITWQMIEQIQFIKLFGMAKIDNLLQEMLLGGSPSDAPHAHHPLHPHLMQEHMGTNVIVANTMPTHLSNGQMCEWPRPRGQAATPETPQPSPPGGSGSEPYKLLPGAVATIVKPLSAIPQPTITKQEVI
NR1D1 modulator – modulates human Rev-erb alpha binding to DNA; Rev-erbα–FITC-DNA binding, fluorescence polarization, 90 min; activity, % at 10 µM; 370,000 compounds, 0.79% hits; AID 1259318;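 active means activity above about 14%, limit read from the data; passing the limit was not always enough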;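 further: 0% = DMSO wells with 35 nM protein and 100% = DMSO wells with 750 nM protein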
CSN deneddyl inh – CSN deneddylation inhibition; Purified CSN, SCF-Nedd8-OG deneddylation, fluorescence polarization; Q92905; 360,000 compounds, 0.38% hits; inhibition, % at 12.5 µM; AID 651999;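 active means pattern-corrected inhibition above about 35%, with an unprinted fluorescence ratio check between 0.5 and 1.5, limit read from the data, passing the limit was not always enough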;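 further: 0% = enzyme with substrate and 100% = substrate without enzyme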
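Assay system: HEK293T-derived human Csn5 enzyme; quantity: 0.24 nM enzyme; medium: Tris/NaCl/DTT buffer, pH 7.5; also added: substrate SCFSkp2-Nedd8OG, 10 nM; doses: 12.5 µM compound; schedule: 90 min reaction at room temperature; signal: FP; read-out: % inhibition of substrate cleavage by Csn5; benchmarks: substrate-only high control, full reaction low control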
TPT1 inh – inhibitors of Candida albicans tRNA 2'-phosphotransferase TPT1 | 300,000 compounds, 0.81% hits | inhibition, % at 5 µM | AID 1962 | recombinant caTPT1, FP RNA substrate dephosphorylation;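 active means inhibition above the mean of all tested compounds plus 3 SD, set per screening campaign, cut at about 24% in these data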;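 further: plate controls were DMSO alone for no effect and ferristatin control at 100 nM for full effect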
NR1D1 mod conf – confirmation of modulators of human Rev-erb alpha DNA binding. shares compounds with NR1D1 modulator. AID 1259319. Rev-erb alpha FITC-DNA binding, fluorescence polarization, 90 min. activation, % at 25 µM. 3,000 compounds, 61% hits;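 active means activation at or above a set limit, or at least 3 SD above the negative control mean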;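 further: 0% = 35 nM protein with DMSO and 100% = 750 nM protein high control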
RORg DNA counter – RORgamma DNA-binding activity, dose-response counter-screen. shares compounds with NR1D1 modulator. purified RORgamma protein-FITC-DNA binding, fluorescence polarization. IC50, µM. 910 compounds, 8% hits;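 active means Compounds whose fitted half-maximal concentration for disrupting protein-DNA binding is below 10 micromolar; the record names Rev-erb in its text, so the target is in doubt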
The depositor's hits bear a star; i = inactive; x = no result given.

SMILES	HNF4A DNA FP	NR1D1 modulator	CSN deneddyl inh	TPT1 inh	NR1D1 mod conf	others
COc1ccc2cc(C(=O)NCc3ccccc3)c(=O)oc2c1	-0.1	40.2*	-1.0	-0.8	11.2
Cc1[nH]c2ccccc2c1CC(=O)Nc1ccc(Oc2cccnc2)cc1	x	-1.1	x	x	x
COc1ccc(C(=O)c2ccc(-c3ccc(OC)cc3)nc2)cc1	0.7	17.9	-0.4	x	x
Cn1c(C(=O)NC2CCCCCC2)cc2c(=O)n(C)c3ccccc3c21	-1.1	47.6*	-2.4	-3.9	26.0*
C[C@H]1[C@@H](N(C)Cc2cccs2)CC[C@@]23CCCN2C(=O)CCC[C@@H]13	x	-1.2	x	x	x
CCOC(=O)C1=C(C(=O)OCC)C2N(Cc3ccc(Br)cc3)c3ccccc3[C@@]23C[C@@H](C(=O)OC)N(S(=O)(=O)c2ccc(F)cc2)C3=N1 (some centres undefined)	x	0.8	x	x	x
CCCCCCn1cnc2c(c1=O)c1nc3ccccc3nc1n2Cc1cccs1	-2.9	30.8*	2.5	6.5	9.5
COc1ccc(C(=O)Nc2ccc(NC(=O)c3cc(OC)c(OC)c(OC)c3)cn2)cc1	1.0	19.6*	-1.8	-1.2	2.5
COc1ccc(C(=O)Nc2ccc(NC(=O)c3cccc(OC)c3)cn2)cc1	0.3	18.4*	-2.6	-4.0	14.4
O=C(Nc1ccc2c(c1)COC2=O)c1ccc(Cl)c(Cl)c1	-1.3	47.9*	2.6	0.3	27.2*
COc1ccccc1NC(=O)N(C)C[C@H]1Oc2ncc(C#CCN(C)C)cc2C(=O)N([C@H](C)CO)C[C@H]1C	-10.0	x	-7.8	x	x
Cc1cc(C)c2c(N)c(C(=O)N/N=C/c3cccs3)sc2n1	37.6	80.0*	11.0	11.7	54.1*	RORg DNA counter=>40
CN(C)c1ccc(P(=O)(Nc2ccccc2)N2CCOCC2)c(NC(=O)c2cccs2)c1 (centres undefined)	0.3	42.3*	-8.4	0.8	19.0*
COc1ccc(OC)c(C(=O)c2ccc(C(=O)Nc3ccccc3)cc2)c1	0.4	2.9	-16.6	3.8	x
COc1cc(C(=O)NCc2ccc(-c3nc4ccccc4o3)cc2)cc(OC)c1OC	3.2	25.8*	0.9	3.4	10.6
Cc1cccc(CSc2nc3ccncc3n2CC(=O)Nc2cc(C)cc(C)c2)c1	2.6	28.9*	7.1	2.0	13.4*
COC(=O)c1cc2c(c3c4cc(F)ccc4n(S(=O)(=O)c4ccccc4)c13)C(=O)N(Cc1ccco1)C2	x	5.0	x	x	x
Oc1[nH]c2ccccc2c1N=Nc1ccc(F)cc1	-93.9	-7.8	-92.5	7.2	x
O=C(Cn1cc(C(F)(F)F)cc(Cl)c1=O)Nc1cc(Cl)cc(Cl)c1	8.3	58.6*	7.9	-2.8	26.8*
Cc1ccc2oc3c(SCc4nc5ccccc5[nH]4)nc(C)nc3c2c1	3.8	-4.4	6.1	x	x
COc1ccc(-c2csc(NC(=O)C3=COCCO3)n2)c(OC)c1	3.7	1.5	3.5	-9.3	x
CCCCn1c(-c2ccc(F)c(F)c2)nc2cc3[nH]c(=O)c(C(C)C)nc3cc21	17.8	17.8*	4.5	8.1	13.8
CCOC(=O)c1cc(N)cc([N+](=O)[O-])c1	0.1	2.9	0.5	-2.8	x
Cc1cc(-c2csc3nc[nH]c(=S)c23)cc(C)c1C	2.4	61.2*	-3.6	0.7	62.3*	RORg DNA counter=>40
CC(C)CNC(=O)OCc1cn(Cc2ccccc2F)nn1	x	4.1	x	x	x
SMILES	HNF4A DNA FP	NR1D1 modulator	CSN deneddyl inh	TPT1 inh	NR1D1 mod conf	others
Cn1c(C(=O)NCc2cccs2)cc2c(=O)n(C)c3ccccc3c21	-0.1	33.2*	-1.6	-1.6	18.0*
O=C(O)c1ccc(-n2c(=O)c3ccccc3c3ccccc3c2=O)cc1	-1.1	0.1	-16.5	1.3	x
CCSc1nc(N)c(C#N)c(-c2ccccc2Cl)c1C#N	-1.4	24.9*	-4.6	3.7	22.3*
O=C(NC1CCCC1)C1(C(=O)C2CC2)CC(c2ccccc2C(F)(F)F)=NO1 (centres undefined)	x	4.3	x	x	x
CCCN(c1ccccc1F)S(=O)(=O)c1cc(-c2cc(C)no2)ccc1OC	-4.2	4.6	-1.4	-1.1	x
Cc1ccc2nc(N3CCN(c4cccc(C)c4C)CC3)c3nnnn3c2c1	3.0	28.4*	3.0	-2.8	70.9*	RORg DNA counter=>40
COc1ccc(/C=N/N2C(=O)CSC2=S)cc1	4.1	4.8	0.0	7.4	x
Cc1nc(N(C)C2CCCCC2)c2nnn(Cc3ccc(F)cc3)c2n1	-3.9	31.3*	-1.0	x	-5.6
c1coc(-c2nc3c4ccccc4ccn3c2Cc2ccsc2)c1	x	7.2	x	x	x
CC1(C(=O)NS(=O)(=O)C2CC2)CCCN(C(=O)c2cccs2)C1 (centres undefined)	3.0	-7.6	-4.4	x	x
Cc1cccc(C)c1-n1nnnc1C(c1ccnc2ccccc12)N(Cc1ccccc1)Cc1ccccc1 (centres undefined)	-0.5	-5.6	-1.1	x	x
CCCCNc1ccc(C(CC(N)=O)NC(=O)Cc2ccc(Br)cc2)cc1[N+](=O)[O-] (centres undefined)	28.5	-1.5	9.9	22.5	x
CCOc1ccccc1NC(=O)CSc1nc(N)c(C#N)cc1C#N	8.0	83.7*	6.2	20.5	46.4*	RORg DNA counter=>40
COC(=O)c1ccccc1NC(=O)C1=CC(c2cccs2)=NS(=O)(=O)N1C	2.0	52.0*	-5.4	-0.8	31.7*	RORg DNA counter=3.02*
COC(=O)C1=C(C)N(Cc2ccccc2C(F)(F)F)C(=NCc2ccc3c(c2)OCO3)NC1c1ccccc1C(F)(F)F (centres undefined)	x	3.8	x	x	x
CCN(CC)c1ccc2cc(-c3nc(-c4ccc(OC)cc4)cs3)c(=O)oc2c1	x	40.4*	x	-12.1	29.0*
N=C(SC1CC(=O)N(c2ccc(F)cc2)C1=O)N1N=C(c2ccccc2)CC1c1ccccc1 (centres undefined)	1.4	19.1*	-8.5	-1.4	0.4
CC(C)OC(=O)CSc1nc2cc3c(cc2cc1C#N)OCO3	0.0	49.2*	-0.2	3.2	9.4
C[C@@H](NC(=O)c1ccc(C#Cc2cccc(F)c2)cn1)C(C)(C)O	x	1.9	x	x	x
CN1CCC(N[C@@H](Cc2c[nH]c3ccccc23)C(=O)NCCCc2ccccc2)(C(=O)NCCc2c[nH]c3ccccc23)CC1	x	-0.5	x	x	x
Cc1cc(-c2nc3cccnc3s2)ccc1NS(=O)(=O)c1ccc2c(c1)OCCO2	5.9	25.0*	-4.1	-1.0	-4.3
CS(=O)(=O)NCCNc1ccc(Cl)cc1[N+](=O)[O-]	-2.6	7.6	1.0	-1.9	x
CCCCn1c(CCc2ccccc2)nc2cc3[nH]c(=O)c(C(C)C)nc3cc21	2.9	-1.3	-0.7	4.9	x
COc1cc([C@@H]2c3cc4c(cc3C(O[C@@H]3O[C@@H]5CO[C@@H](c6cccs6)OC5[C@H](O)[C@H]3O)C3COC(=O)[C@@H]32)OCO4)cc(OC)c1O (some centres undefined)	x	1.8	x	x	x
O=S(=O)(c1cnc[nH]1)N1CCN(C(c2ccc(F)cc2)c2ccc(F)cc2)CC1	-2.0	2.5	-2.7	-1.8	x
SMILES	HNF4A DNA FP	NR1D1 modulator	CSN deneddyl inh	TPT1 inh	NR1D1 mod conf	others
CCOC(=O)[C@@]12CCC3=C1N(CCC3)C(=O)[C@H](CC(=O)NCC1CCCCC1)C2	x	4.2	x	x	x
COc1ccc(N2C(=O)c3ccccc3C2=O)cc1	-5.8	-0.6	1.7	-0.6	x
COC(=O)c1ccccc1NC(=O)N1c2ccccc2Sc2ccccc21	-3.5	-3.2	-7.5	22.0	x
Cc1ccc2[nH]c(=O)c3cc(C(=O)N(C)C4CCCCC4)sc3c2c1	-0.5	20.8*	5.2	-0.3	-1.3
COc1ccc2oc(=O)c(C(=O)NCc3ccc(F)cc3)cc2c1	-1.8	29.8*	1.1	-0.8	12.7
C#CCOCCOCCOCCNc1nc(N2CCN(C(=O)C([C@@H](C)O)n3cc([C@@H](N)CCCCN)nn3)CC2)nc(N2CCN(C(=O)C([C@@H](C)O)n3cc([C@@H](N)CCCCN)nn3)CC2)n1 (some centres undefined)	7.5	-8.6	-0.9	x	x
Cc1ccc2cc(CN(c3cccc(C)c3C)S(=O)(=O)c3ccccc3)c(=O)[nH]c2c1	2.8	20.4*	3.4	1.6	-1.6
